# This is a sample that favours compounds with a hit; in the whole collection about 3.8% have one here.
# GPR7 antagonist = GPR7 receptor antagonists, primary screen, cell-based, fluorescence, single concentration | GPR7-expressing cells, fluorescence antagonist assay | inhibition, % at 4.4 µM | 290,000 tested, 1.1% active | Neuropeptides B/W receptor type 1 (Homo sapiens), P48145 | AID 1861, 2009; in the data active = inhibition above about 16%, passing the limit was not always enough;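 note: cells stimulated with the agonist NPW; 0% = agonist with vehicle and 100% = vehicle without agonist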
# Target sequence (P48145 whole entry, looked up): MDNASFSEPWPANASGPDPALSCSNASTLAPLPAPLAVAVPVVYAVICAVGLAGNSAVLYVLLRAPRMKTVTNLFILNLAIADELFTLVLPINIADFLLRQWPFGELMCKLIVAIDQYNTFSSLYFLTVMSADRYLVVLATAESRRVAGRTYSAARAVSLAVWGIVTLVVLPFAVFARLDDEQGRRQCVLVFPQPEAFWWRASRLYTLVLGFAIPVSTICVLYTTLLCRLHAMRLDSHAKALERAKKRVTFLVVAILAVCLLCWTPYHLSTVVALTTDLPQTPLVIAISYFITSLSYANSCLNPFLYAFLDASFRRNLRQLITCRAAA
# CHO parental Ca = ATP-evoked calcium signal inhibitors, parental CHO, primary screen, counter-screen for OX1R antagonist project, cell-based, fluorescence, Fluo-8 calcium dye | parental CHO-K1, ATP-induced calcium, Fluo-8 fluorescence | inhibition, % at 5.6 µM | 330,000 tested, 0.63% active | AID 463079, 2010;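 active = inhibition above that plate's mean sample inhibition plus 3 SD, cut at about 26% in these data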;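 note: 0% = ATP-challenged DMSO wells and 100% = DMSO wells without ATP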
#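 Material: parental CHO cells / Compound: single nominal dose of 5.6 µM per compound / Signal: Fluo-8 fluorescence / Replicates: singlicate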
# OX1R antag-1 = OX1R (HCRTR1) antagonists, primary screen, fluorescence, CHO/OX1R cells, Fluo-8 calcium, orexin A; 330,000 tested, 0.43% active; Orexin/Hypocretin receptor type 1 (Homo sapiens), O43613; inhibition, % at 5 µM; AID 434989, 2010; Fluo-8 calcium fluorescence;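 active = inhibition above its plate's threshold, mean inhibition of all tested compounds on the plate plus 3 SD, cut at about 37% in these data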;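 note: 0% = orexin A challenge wells and 100% = SB-334867-A antagonist wells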
# MPTP block = mitochondrial permeability transition pore inhibitors, primary screen, biochemical, isolated mouse mitochondria, absorbance; Ca2+ swelling absorbance, 30 min; inhibition, % at 10 µM; 360,000 tested, 1.4% active; AID 602449, 2012;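 active = inhibition of 50% or more, scaled per plate between neutral and stimulator controls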;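 note: 0% = DMSO wells given calcium and 100% = 1 mM EGTA wells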
# OX1R antag-2 = antagonists of human orexin 1 receptor (OX1R) | 330,000 tested, 1.8% active | AID 485270, 2010 | inhibition, % at 6.6 µM | OX1R-expressing cells, FRET antagonist read-out; in the data active = inhibition mostly above about 38%, no sharp cut-off; inactive = mostly below about 40%;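 note: 0% = agonist challenge alone and 100% = reference antagonist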
# OX1R HTRF conf = OX1R (HCRTR1) antagonists, confirmation, cell-based, HTRF. shares compounds with OX1R antag-2. OX1R-expressing cells, HTRF antagonist assay. inhibition, % at 6.6 µM. 1,800 tested, 49% active. AID 492964, 2010; in the data active = inhibition above about 55%;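 note: CHO cells expressing OX1R stimulated with orexin A at about EC80; 0% = agonist challenge alone and 100% = reference antagonist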
# CHO-K1 HTRF cnt = signal inhibition in parental CHO-K1 cells, counter-screen for OX1R antagonist project, cell-based, HTRF; 1,800 tested, 48% active; inhibition, % at 6.6 µM; shares compounds with OX1R antag-2; HTRF counterscreen; in the data active = inhibition above about 17%;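 note: 0% = agonist challenge with vehicle and 100% = vehicle alone without agonist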
# An asterisk follows results filed as active; . = not tested or not shown; + = active, no number.
SMILES,GPR7 antagonist,CHO parental Ca,OX1R antag-1,MPTP block,OX1R antag-2,OX1R HTRF conf,CHO-K1 HTRF cnt
O=C(CCN1C(=O)c2cccc3cccc(c23)C1=O)NCC1CCCO1 (configuration not stated),-17.9,10.2,-15.1,2.5,91.6*,48.7,40.3*
C[n+]1cnc(-c2ccccc2)cc1-c1ccccc1,1.4,13.8,-5.4,-0.4,85.3*,43.4,64.0*
CC(Oc1ccc(Cl)cc1)C(=O)Nc1ccccc1C(=O)N1CCOCC1 (configuration not stated),0.7,-18.3,-7.0,-2.9,23.2,.,.
O=S(=O)(Nc1c(O)ccc2ccccc12)c1cccc2ccccc12,.,-4.9,19.4,7.0,80.1*,77.7*,0.5
O=C(CSCc1ccccc1Br)N/N=C/c1ccc2c(c1)OCO2,8.3,3.3,17.9,4.9,58.9,.,.
NC(=O)c1cc(N)ccc1N1CCCC1,-15.6,-8.1,-12.0,-2.3,87.0*,53.6,19.0*
CNC(=S)NCCc1ccccc1,4.5,1.4,-3.1,1.2,10.9,.,.
COc1cc2sc3ccc(-c4ccc(N(C)C)nc4)cc3c(=O)c2cc1OC,.,-17.8,-5.8,.,79.7*,64.6*,16.6
Cn1[nH]c(CSc2ccc(Cl)cc2)cc1=O,12.6,-10.9,-4.6,3.0,13.3,.,.
O=C1N=C(N2CCCC2)S/C1=C\c1ccccc1,-0.6,-12.7,-15.5,-2.6,146.7*,58.4*,27.0*
N/C(=N/S(=O)(=O)c1ccccc1)c1cccc([N+](=O)[O-])c1,-8.5,12.8,-31.6,-0.8,89.6*,19.3,20.7*
CCCCN(C)Cc1c(O)ccc2c(-c3ccccc3)cc(=O)oc12,-11.5,-25.1,-37.5,2.5,85.1*,36.6,15.5
CCNC(=O)C1(C)CCCN(C(=O)c2ccc(C(F)(F)F)nc2C)C1 (configuration not stated),.,.,.,-0.9,.,.,.
O=C(O)COc1c(Cl)cc(/C=C2/NC(=O)NC2=O)cc1Br,-12.7,-8.7,-14.6,-1.4,87.7*,41.7,36.9*
CN(C(=O)c1ccc(NC(=O)C2CCCN(C(=O)OC(C)(C)C)C2)cc1)C1CCCC1 (configuration not stated),.,-16.2,-6.7,-0.5,9.9,.,.
O=[N+]([O-])c1ccc(S(=O)(=O)NCC2CCCO2)cc1 (configuration not stated),0.8,-10.5,-18.2,-1.1,81.5*,45.8,47.3*
CN(C)C(=O)c1ccc(Nc2ncnc3sc4c(c23)CCCCC4)cc1,-4.1,-19.4,-40.1,0.2,3.7,.,.
O=C(COc1ccc2ccccc2c1)Nc1cccc2cccnc12,7.2,-22.6,26.7,-1.3,80.9*,44.5,-1.0
CCCS(=O)(=O)NC(=O)C1(C)CCCN(C(=O)c2c(F)ccc(C)c2F)C1 (configuration not stated),.,.,.,-0.6,.,.,.
CC(=O)NC1=NN(C(C)=O)C(c2ccc(F)cc2)S1 (configuration not stated),-2.5,-8.6,-7.6,-0.4,24.4,.,.
O=[N+]([O-])c1c(NCCO)cc(N2CCCCC2)c2nonc12,-4.8,-6.4,-11.0,0.1,90.0*,52.4,38.9*
CNc1c(NS(=O)(=O)c2ccc(OC)c(Cl)c2)c(=O)oc2ccccc12,-4.3,-12.2,-20.0,-1.6,15.6,.,.
O=C(CCN1C(=O)c2cccc3cccc(c23)C1=O)NC1CCS(=O)(=O)C1 (configuration not stated),-2.8,-16.8,3.0,-1.0,78.9*,35.7,54.0*
COc1ccc(CCN2C(=O)COc3ccccc3C2C(=O)NCc2ccccc2)cc1OC (configuration not stated),.,.,.,-1.1,.,.,.
Cc1cccc(-c2noc(CN(C)C(=O)c3ccc4c(c3)OCO4)n2)c1,1.5,-4.7,-12.9,0.9,12.9,.,.
NC(=O)c1ccc(Nc2ccc([N+](=O)[O-])cc2[N+](=O)[O-])cc1,12.1,-9.4,-4.1,-0.9,107.1*,42.2,54.3*
O=c1[nH]c2ccc(Cl)cc2c(-c2ccccc2)c1[N+](=O)[O-],5.1,-14.6,16.5,1.6,80.8*,75.0*,5.6
N#CC(C#N)=Cc1c[nH]c(=O)c(C#N)c1Nc1ccccc1,.,9.8,3.8,2.2,88.0*,43.6,62.1*

# Assay outcomes (PubChem)
